High-throughput results from PubChem.
RBBP9 inh = human RBBP9 hydrolase inhibition; recombinant RBBP9, FP-Rh probe fluorescence polarization; inhibition, % at 7.94 µM; hit rate 0.2% among 220,000;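 active means inhibition above the campaign mean of all tested compounds plus 3 SD, cut at about 14% in these data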
Target sequence (O75884 whole entry, looked up): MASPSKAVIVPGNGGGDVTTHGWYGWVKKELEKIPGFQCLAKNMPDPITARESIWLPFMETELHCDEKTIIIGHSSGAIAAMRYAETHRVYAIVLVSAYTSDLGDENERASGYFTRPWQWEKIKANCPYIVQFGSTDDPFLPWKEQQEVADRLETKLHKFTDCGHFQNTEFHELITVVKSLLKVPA
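Material: RBBP9 protein. Amount: RBBP9 at 2.5 µM in dispensed solution, before mixing. Schedule: 30 min then 45 min, 25 °C. Medium: Tris buffer pH 8.0, NaCl, Pluronic. Measured by: fluorescence polarization. Measure: percent inhibition from mP, scaled between DMSO and no-protein wells. Replication: one well per compound.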
PRMT1 inh = PRMT1 (human) inhibition, primary screen; hit rate 1.3% among 370,000; Q99873; AID 652257; recombinant PRMT1, activity-based probe fluorescence polarization; inhibition, % at 2.79 µM;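 active means inhibition above about 21% made by adding two undisclosed values, limit read from the data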
Fam108B inh = counter-screen for RBBP9 inhibitors: inhibitors of mouse Fam108B; hit rate 0.33% among 300,000; AID 1947; inhibition, % at 9.51 µM; recombinant Fam108B, FP-Rh probe fluorescence polarization;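 active means inhibition above the screen mean inhibition plus 3 SD, computed separately per campaign, cut at about 18% in these data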;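 further: inhibitors lower polarization as less probe binds the enzyme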
PME-1 inh = blocks human protein phosphatase methylesterase 1 | hit rate 0.53% among 320,000 | inhibition, % at 5.9 µM | recombinant PME-1, FP-Rh probe fluorescence polarization | Q9Y570 | AID 2130;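 active means inhibition above the campaign mean of all compounds plus 3 SD, cut at about 26% in these data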;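 further: competitive labeling of PME-1 active site by serine hydrolase directed probe; inhibitors block probe labeling so polarization falls and inhibition rises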
Target sequence (Q9Y570 whole entry, looked up): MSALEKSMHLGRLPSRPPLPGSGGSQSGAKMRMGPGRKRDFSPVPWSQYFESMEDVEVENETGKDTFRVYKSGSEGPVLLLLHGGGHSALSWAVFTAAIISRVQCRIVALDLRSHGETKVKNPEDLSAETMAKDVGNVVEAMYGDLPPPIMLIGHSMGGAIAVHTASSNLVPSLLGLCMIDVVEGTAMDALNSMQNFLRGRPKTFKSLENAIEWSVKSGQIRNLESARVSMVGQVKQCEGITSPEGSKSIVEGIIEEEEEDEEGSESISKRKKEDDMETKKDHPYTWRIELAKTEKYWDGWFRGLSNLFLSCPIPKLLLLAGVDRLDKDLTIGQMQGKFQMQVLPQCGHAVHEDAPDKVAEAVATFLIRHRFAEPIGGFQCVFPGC
PAD4 FP inh = inhibitors of human PAD4; AID 485272; Q9UM07; inhibition, % at 6.36 µM; recombinant PAD4, RCA probe fluorescence polarization; hit rate 0.41% among 330,000;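 active means percent inhibition above a cutoff equal to the mean of all tested compounds plus 3 SD, cut at about 15% in these data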
GSTO1 inh = counter-screen for RBBP9 inhibitors: inhibitors of human GSTO1 | recombinant GSTO1, activity-based probe fluorescence polarization | inhibition, % at 5.96 µM | hit rate 1.1% among 300,000;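 active means inhibition above the campaign mean inhibition plus 3 SD, cut at about 35% in these data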
GSTO1 inh conf = GSTO1 (human) inhibition, confirmation. inhibition, % at 5.96 µM. AID 2176. recombinant GSTO1, probe fluorescence polarization. hit rate 54% among 2,400. shares compounds with GSTO1 inh;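 active means inhibition above the primary screen's cutoff, its mean inhibition plus 3 SD, cut at about 35% in these data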;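 further: loss of polarization as inhibitors block binding of rhodamine sulfonate ester activity probe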
GSTO1 recomb ABPP = blocks recombinant human glutathione S-transferase omega 1. shares compounds with GSTO1 inh. recombinant GSTO1, gel ABPP SE-Rh probe fluorescence. inhibition, % at 1 µM. hit rate 30% among 130. AID 463110;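 active means inhibition of the enzyme GSTO1 above about 75%, limit read from the data; inactive means inhibition below that limit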
Large screens that a line does not name were inactive (follow-up assays come after a bar, where shown). Compounds with a hit are over-represented: about 2.3% of the library has one in this group of screens.

Cc1c(-c2ccc(F)cc2)nc(N)c(C#N)c1-c1ccco1	none
Nc1nnc(CC(=O)N/N=C/c2cc([N+](=O)[O-])cc(Br)c2O)s1	GSTO1 inh 41.0 | GSTO1 inh conf 71.0
O=C(O)CCc1ccc(-c2ccccc2)n1-c1cccc(C(=O)O)c1	none (no result: RBBP9 inh)
COCCNC(=O)C(=O)N/N=C(\C)CC(=O)Nc1ccc(Cl)cc1Cl	GSTO1 inh 71.0 | GSTO1 inh conf inactive
CC1=NN2C(=N)/C(=C\c3cc(C)n(-c4cccc(C)c4)c3C)C(=O)N=C2S1	none
CSc1ccc(CN(C)C(=O)c2cccc(S(=O)(=O)NCc3ccccc3)c2)cc1	none (no result: RBBP9 inh)
[O-][n+]1onc2c1CCC(=N/O)/C2=N\Nc1ccccc1	GSTO1 inh 40 (no result: PRMT1 inh) | GSTO1 inh conf inactive
COc1cccc(N=Nc2c(=O)[nH]n3c(C)cc(C)nc23)c1	GSTO1 inh 38.1 | GSTO1 inh conf inactive
COC(=O)c1sc2nc(N3CCCCC3)c3c(c2c1N)CC(C)(C)N(C)C3	none (no result: PRMT1 inh, Fam108B inh, PME-1 inh, PAD4 FP inh, GSTO1 inh)
COc1ccccc1Nc1nc2c(C)cccc2cc1C#N	none
COc1ccc(OC)c(S(=O)(=O)Nc2ccc(O)c3ccccc23)c1	GSTO1 inh 60 | GSTO1 inh conf inactive
Oc1ccccc1Oc1ncc(Br)c(Cl)n1	GSTO1 inh 49 (no result: RBBP9 inh) | GSTO1 inh conf inactive
O=C(NC1CCCCC1)C1c2ccccc2OCC(=O)N1CCCN1CCOCC1 (stereo not drawn)	none (no result: RBBP9 inh, Fam108B inh, PME-1 inh, PAD4 FP inh, GSTO1 inh)
Cc1ccc(N(NC(=O)C(O)(c2ccccc2)c2ccccc2)C(=O)CCl)cc1	GSTO1 inh 82.3 | GSTO1 inh conf 92.2
Cc1cc(Cl)ccc1Oc1nc(-c2ccccc2)ncc1S(C)(=O)=O	none
Cc1csc(Cn2c(CN(C)C)nc3ccccc3c2=O)n1	GSTO1 inh 43 | GSTO1 inh conf inactive
C[C@H]1COC(=O)[C@H](Cc2ccc(F)cc2)C/C=C\C[C@H](CC(=O)N(CCO)Cc2ccccc2)C(=O)N1	none (no result: RBBP9 inh, Fam108B inh, PME-1 inh, GSTO1 inh)
CC(C)Cn1c(SCC(=O)NCc2ccco2)nnc1-c1ccncc1	none
O=C(CCl)N1CCCC1c1ccc2c(c1)OCCO2 (stereo not drawn)	GSTO1 inh 55 (no result: RBBP9 inh) | GSTO1 inh conf 70 | GSTO1 recomb ABPP inactive
CSCCCNC(=S)N1CCN(c2ccc(C(C)=O)cc2)CC1	none
COc1cccc(CNC(=O)CN2C(=O)COc3ccc(S(=O)(=O)N4CCCCCC4)cc32)c1	none (no result: RBBP9 inh)
CC1(C(=O)Nc2cccc(C(F)(F)F)c2)CO1 (stereo not drawn)	GSTO1 inh 68.5 (no result: PRMT1 inh) | GSTO1 inh conf 84.9 | GSTO1 recomb ABPP inactive
O=C(CCl)Nc1cccc(-c2cnc3ccccc3n2)c1	GSTO1 inh 69.0 | GSTO1 inh conf 94.2
CCOc1ccccc1N1CCN(C(=O)c2cc[n+]([O-])cc2)CC1	none
O=C1NC(=O)C(c2ccccc2[N+](=O)[O-])=C1Nc1ccc(O)c(Cl)c1	PAD4 FP inh 46.0, GSTO1 inh 63.6 (no result: RBBP9 inh) | GSTO1 inh conf 49.3
CCn1c(=O)oc2cc(NC(=O)CCl)ccc21	GSTO1 inh 87.7 | GSTO1 inh conf 92.1
COc1cccc(-c2nc(CCl)cs2)c1	GSTO1 inh 83 | GSTO1 inh conf 95 | GSTO1 recomb ABPP inactive
CCOc1ccccc1C(=O)NCC(=O)OCCCOC(=O)CNC(=O)c1ccccc1OCC	none (no result: RBBP9 inh)
CC(C)N1CCCCC(NC(=O)c2ccc(F)c(F)c2)C1=O (stereo not drawn)	none (no result: RBBP9 inh, Fam108B inh, PME-1 inh, PAD4 FP inh, GSTO1 inh)
O=C(Nc1ccc(Br)cc1)c1cc(-c2cccs2)on1	none (no result: RBBP9 inh)
Cc1cc(C)c[n+](-c2nc3ccccc3nc2C(=C=[N-])C#N)c1	GSTO1 inh 44.6 | GSTO1 inh conf inactive
O=S(=O)(c1ccccc1)c1cc(O)ccc1O	GSTO1 inh 64.2 | GSTO1 inh conf inactive
CCn1c(-c2ccccc2Cl)nn(CC(=O)Nc2cc(Cl)ccc2Cl)c1=S	GSTO1 inh 38.1 | GSTO1 inh conf inactive
COc1ccc(C(=O)N/N=C/c2ccc3cccc(O)c3n2)cc1	GSTO1 inh 40.6 | GSTO1 inh conf inactive
CCOC(=O)Cc1csc(NC(=O)NC2(C(F)(F)F)Oc3cc(Cl)c(Cl)cc3O2)n1	GSTO1 inh 44 | GSTO1 inh conf inactive
CCOc1ccccc1NC(=O)CCc1c(C)nn(-c2ccc(N3CCCCC3)nn2)c1C	none (no result: RBBP9 inh)
Nc1cc(Cl)ccc1N1CCCCC1	none
COC(=O)CCC(=O)OC1(C)C(=O)C2=CN(CC(C)C)C(c3ccc(OC)cc3)=CC2=C(Br)C1=O (stereo not drawn)	GSTO1 inh 59 (no result: RBBP9 inh, PRMT1 inh) | GSTO1 inh conf 53
Cc1nc2c(O)cccc2cc1CO	GSTO1 inh 50 | GSTO1 inh conf inactive
CCC[C@H]1[C@@H](OC(=O)NCc2ccccc2Cl)CC[C@@]23CCCN2C(=O)CCC[C@@H]13	none (no result: RBBP9 inh, Fam108B inh, PME-1 inh, PAD4 FP inh, GSTO1 inh)
CCOC(=O)C1=C(C)OC(N)=C(C#N)C1c1cc2c(cc1[N+](=O)[O-])OCO2 (stereo not drawn)	GSTO1 inh 46 | GSTO1 inh conf inactive
Cc1cccc(-c2noc(CCCC(=O)NCC3CCCO3)n2)c1 (stereo not drawn)	none (no result: RBBP9 inh)
Fc1ccccc1-c1csc(=Nc2cccnc2)n1CCCn1ccnc1	GSTO1 inh 41 | GSTO1 inh conf inactive
N#Cc1ccccc1OCC(=O)Nc1c(C(=O)C2CC2)oc2ccccc12	GSTO1 inh 81.3 | GSTO1 inh conf 97.6
CC#CC#Cc1cccc(=O)o1	GSTO1 inh 82 | GSTO1 inh conf 80
Cc1ccc(-c2nc3ccccc3s2)cc1NC(=O)c1cc(-n2cnnc2)ccc1Cl	none
Cc1cccc(C)c1NC(=S)NCCc1ccc(O)c(O)c1	GSTO1 inh 37.7 | GSTO1 inh conf inactive
COc1cc2c(cc1OC)C(c1cc(Br)ccc1F)N(C(=O)CCl)CC2 (stereo not drawn)	PME-1 inh 31.2, GSTO1 inh 85.5 (no result: RBBP9 inh) | GSTO1 inh conf 96.1 | GSTO1 recomb ABPP 87.0
Cn1c(C(=O)NN)cc2cc(Oc3ccccc3)ccc21	none (no result: RBBP9 inh)
Cc1ccc(C2(C)NC(=O)N(CC(=O)N(c3ccccc3)C3CCS(=O)(=O)C3)C2=O)cc1 (stereo not drawn)	none (no result: RBBP9 inh, Fam108B inh, PME-1 inh, GSTO1 inh)
Cc1ccccc1OCC(=O)NC(=S)Nc1ccc(N2CCOCC2)c(Cl)c1	none
COC(=O)CCC(=O)OC1(C)C(=O)C=C2C=C(C3CC3)N(CCc3ccccn3)C=C2C1=O (stereo not drawn)	GSTO1 inh 43.2 (no result: RBBP9 inh) | GSTO1 inh conf inactive
